According to article PMC2795045 (Chemico-biological interactions, 2010):
Where two headings read alike, the source gives them in different places.

Key:
XLK-WG cells [1] = assay: Semi-quantitative RT-PCR of AHR pathway transcripts in XLK-WG cells; type: cell-based, Xenopus laevis; settings: 100 nM TCDD, 24 hours
Summary of the method: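 XLK-WG cells were kept in the dark at 29 °C and 5% CO2 in RPMI-1640 with 20% FBS, then grown to near confluence. They were exposed for 24 h to 100 nM TCDD or DMSO vehicle (0.25% final). Total RNA was column-extracted, and RT-PCR covered CYP1A6, CYP1A7, AHR1α, AHR1β, ARNT1 and ARNT2. Cycling was 95 °C/1 min; 43 cycles of […], 50 °C/30 sec, 72 °C/60 sec; then 72 °C/7 min. A no-RT control was included.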

XLK-WG cells [2] = assay: qRT-PCR of selected altered transcripts in XLK-WG cells; type: cell-based, Xenopus laevis; settings: XLK-WG cells, relative to vehicle-treated control; for Xl.14954 (similar to voltage-gated potassium channel subunit MiRP4.1) fold induction, qRT-PCR: table row r10; for Xl.14954 fold induction, qRT-PCR: table row r16
CYP1A7 (Xl.1220) mRNA [3] = assay: as above; type: cell-based, Xenopus laevis; settings: Xenopus laevis
CYP1A6 (Xl.1692) mRNA [4] = assay: as above; type: cell-based, Xenopus laevis; settings: Xenopus laevis
XLK-WG cells [5] = assay: Affymetrix expression microarray of XLK-WG cells; type: cell-based, Xenopus laevis; settings: for Genes altered ≥ 2-fold: Induced / Genes altered ≥ 2-fold: Repressed / Genes altered (p ≤ 0.01): Induced / Genes altered (p ≤ 0.01): Repressed: 3 hours, number of genes; for Genes altered (p ≤ 0.01): Induced / Genes altered (p ≤ 0.01): Repressed: no two-fold cutoff; for fold induction at 0.1 µM: Xenopus laevis, 3 h
CYP1A7 (Xl.1220) mRNA [6] = assay: Affymetrix expression microarray of XLK-WG cells; type: cell-based, Xenopus laevis; settings: Xenopus laevis
CYP1A6 (Xl.1692) mRNA [7] = assay: Affymetrix expression microarray of XLK-WG cells; type: cell-based, Xenopus laevis; settings: Xenopus laevis
XLK-WG cells [8] = assay: CYP1A activity; type: cell-based, Xenopus laevis; settings: XLK-WG cells, at the concentration of maximum response
CYP1A [9] = assay: CYP1A activity; type: cell-based, Xenopus laevis; settings: Xenopus laevis
Hepa1c1c7 cells [10] = assay: CYP1A activity; type: cell-based, mouse; settings: for maximum EROD activity in Hepa1c1c7 cells relative to XLK-WG cells / maximum EROD activity induced: 3 hour treatment; for maximum EROD activity induced: ± SE
CYP1A [11] = assay: CYP1A activity; type: cell-based, mouse; settings: mouse
CYP1A1 = CYP1A1 mRNA induction in Hepa1c1c7 cells by quantitative RT-PCR; type: cell-based, mouse; settings: mouse, EC50 for CYP1A1 mRNA induction, 3 hours exposure, qRT-PCR, ± SE
Hepa1c1c7 cells [12] = assay: as above; type: cell-based, mouse; settings: read-out: EC50 for CYP1A1 mRNA induction, 3 hours exposure, qRT-PCR, ± SE
XLK-WG cells [13] = assay: CYP1A6/CYP1A7 mRNA induction in XLK-WG cells by quantitative RT-PCR; type: cell-based, Xenopus laevis
[14] = read-out: Hypothetical protein MCG81225 (similar to Zn-finger protein 410; Xl.16594) fold induction, Microarray

Compound: Clc1cc2c(cc1Cl)Oc1cc(Cl)c(Cl)cc1O2 [TCDD, 2,3,7,8-tetrachlorodibenzo-p-dioxin]
- CYP1A6 and CYP1A7 mRNA expression, semi-quantitative RT-PCR (XLK-WG cells [1]): up regulation of CYP1A6 and CYP1A7 mRNAs
- Hyaluronidase 2 (Xl.6247/Xl.16152) fold induction, qRT-PCR (XLK-WG cells [2]): 1.6 fold
- Hypothetical protein MCG81225 (similar to Zn-finger protein 410; Xl.16594) fold induction, qRT-PCR (XLK-WG cells [2]): 3.2 fold
- KCNE5.1: voltage-gated potassium channel subunit MiRP4.1 (Xl.16370) fold induction, qRT-PCR (XLK-WG cells [2]): 2.0 fold
- MGC52735:similar to gap-jct protein alpha-7 (Xl.3337) fold induction, qRT-PCR (XLK-WG cells [2]): 69.1 fold
- MGC85390 (Xl.23887; similar to RAB 40B, RAS oncogene family) fold induction, qRT-PCR (XLK-WG cells [2]): 2.0 fold
- Peripheral Myelin protein 22 (Xl.11939/Xl.14729) fold induction, qRT-PCR (XLK-WG cells [2]): 1.1 fold
- SYNE 1 (Xl. 14119) fold induction, qRT-PCR (XLK-WG cells [2]): 8.4 fold
- Xl.13754 (similar to C219-reactive peptide) fold induction, qRT-PCR (XLK-WG cells [2]): 2.2 fold
- Xl.14584 (similar to gastrula-specific protein kinase) fold induction, qRT-PCR (XLK-WG cells [2]): 10.1 fold
- Xl.25142 fold induction, qRT-PCR (XLK-WG cells [2]): 0.9 fold
- Xl.7783 fold induction, qRT-PCR (XLK-WG cells [2]): 2.0 fold
- Xl.14954 (similar to voltage-gated potassium channel subunit MiRP4.1) fold induction, qRT-PCR (XLK-WG cells [2]): 6.6 fold
- Xl.14954 fold induction, qRT-PCR (XLK-WG cells [2]): 3.0 fold
- fold induction at 3 h, 100 nM (CYP1A7 (Xl.1220) mRNA [3]): 320
- fold induction at 3 h, 100 nM (CYP1A6 (Xl.1692) mRNA [4]): 427
- Genes altered ≥ 2-fold: Induced (XLK-WG cells [5]; XLK-WG cells, 100 nM): 3
- Genes altered ≥ 2-fold: Repressed (XLK-WG cells [5]; XLK-WG cells, 100 nM): 1
- Genes altered (p ≤ 0.01): Induced (XLK-WG cells [5]; XLK-WG cells, 100 nM): 31
- Genes altered (p ≤ 0.01): Repressed (XLK-WG cells [5]; XLK-WG cells, 100 nM): 12
- fold induction at 0.1 µM (XLK-WG cells [5]; [14]): 1.3
- fold induction at 3 h, 0.1 µM (CYP1A7 (Xl.1220) mRNA [6]): 6.7
- fold induction at 3 h, 0.1 µM (CYP1A6 (Xl.1692) mRNA [7]): 1.7
- rise of induced CYP1A activity with 24 hours versus 3 hour exposure (XLK-WG cells [8]): more than 20 fold
- EC50 at 3 h (CYP1A [9]): 10.5 ± 3.17 nM
- EC50 at 24 h (CYP1A [9]): ≥ 95 nM
- maximum EROD activity in Hepa1c1c7 cells relative to XLK-WG cells (Hepa1c1c7 cells [10]): ~ 40 fold
- maximum EROD activity induced (Hepa1c1c7 cells [10]; Hepa1c1c7 cells): 13.41 ± 4.61 pmol • mg protein^−1 • min^−1
- EC50 at 3 h (CYP1A [11]): 0.03 ± 0.01 nM
- EC50 at 24 h (CYP1A [11]): 0.01 ± 0.002 nM
- EC50 at 3 h (CYP1A1): ~0.06 nM
- EC50 (Hepa1c1c7 cells [12]): 0.05 ± 0.02 nM

Compound: O=Cc1c2[nH]c3ccccc3c2cc2[nH]c3ccccc3c12 [FICZ, 6-formylindolo[3,2-b]carbazole]
- Hyaluronidase 2 (Xl.6247/Xl.16152) fold induction, qRT-PCR (XLK-WG cells [2]): 2.7 fold
- Hypothetical protein MCG81225 (similar to Zn-finger protein 410; Xl.16594) fold induction, qRT-PCR (XLK-WG cells [2]): 3.5 fold
- KCNE5.1: voltage-gated potassium channel subunit MiRP4.1 (Xl.16370) fold induction, qRT-PCR (XLK-WG cells [2]): 1.6 fold
- MGC52735:similar to gap-jct protein alpha-7 (Xl.3337) fold induction, qRT-PCR (XLK-WG cells [2]): 304 fold
- Peripheral Myelin protein 22 (Xl.11939/Xl.14729) fold induction, qRT-PCR (XLK-WG cells [2]): 1.0 fold
- SYNE 1 (Xl. 14119) fold induction, qRT-PCR (XLK-WG cells [2]): 106 fold
- Xl.13754 (similar to C219-reactive peptide) fold induction, qRT-PCR (XLK-WG cells [2]): 4.6 fold
- Xl.14584 (similar to gastrula-specific protein kinase) fold induction, qRT-PCR (XLK-WG cells [2]): 10.6 fold
- Xl.25142 fold induction, qRT-PCR (XLK-WG cells [2]): 1.8 fold
- Xl.7783 fold induction, qRT-PCR (XLK-WG cells [2]): 4.3 fold
- Xl.14954 (similar to voltage-gated potassium channel subunit MiRP4.1) fold induction, qRT-PCR (XLK-WG cells [2]): 9.5 fold
- Xl.14954 fold induction, qRT-PCR (XLK-WG cells [2]): 1.9 fold
- fold induction (CYP1A7 (Xl.1220) mRNA [3]): 412
- fold induction (CYP1A6 (Xl.1692) mRNA [4]): 455
- number of transcripts with altered expression in excess of TCDD (XLK-WG cells [5]; XLK-WG cells, 100 nM): 105
- Genes altered ≥ 2-fold: Induced (XLK-WG cells [5]; XLK-WG cells, 100 nM): 24
- Genes altered ≥ 2-fold: Repressed (XLK-WG cells [5]; XLK-WG cells, 100 nM): 2
- Genes altered (p ≤ 0.01): Induced (XLK-WG cells [5]; XLK-WG cells, 100 nM): 113
- Genes altered (p ≤ 0.01): Repressed (XLK-WG cells [5]; XLK-WG cells, 100 nM): 35
- fold induction at 0.1 µM (XLK-WG cells [5]; [14]): 1.3
- fold induction at 0.1 µM (XLK-WG cells [5]; read-out: KCNE5.1: voltage-gated potassium channel subunit MiRP4.1 (Xl.16370) fold induction, Microarray): 2
- fold induction at 0.1 µM (XLK-WG cells [5]; read-out: MGC52735:similar to gap-jct protein alpha-7 (Xl.3337) fold induction, Microarray): 5.2
- fold induction at 0.1 µM (XLK-WG cells [5]; read-out: MGC85390 (Xl.23887; similar to RAB 40B, RAS oncogene family) fold induction, Microarray): 2.1
- fold induction at 0.1 µM (XLK-WG cells [5]; read-out: Peripheral Myelin protein 22 (Xl.11939/Xl.14729) fold induction, Microarray): 2.2
- fold induction at 0.1 µM (XLK-WG cells [5]; read-out: SYNE 1 (Xl. 14119) fold induction, Microarray): 6.7
- fold induction at 0.1 µM (XLK-WG cells [5]; read-out: Xl.13754 (similar to C219-reactive peptide) fold induction, Microarray): 3.1
- fold induction at 0.1 µM (XLK-WG cells [5]; read-out: Xl.14584 (similar to gastrula-specific protein kinase) fold induction, Microarray): 2.9
- fold induction at 0.1 µM (XLK-WG cells [5]; read-out: Xl.14954 (similar to voltage-gated potassium channel subunit MiRP4.1) fold induction, Microarray): 3.1
- fold induction at 0.1 µM (XLK-WG cells [5]; read-out: Xl.14954 fold induction, Microarray): 2.1
- fold induction at 0.1 µM (XLK-WG cells [5]; read-out: Xl.25142 fold induction, Microarray): 2.1
- fold induction at 0.1 µM (XLK-WG cells [5]; read-out: Xl.7783 fold induction, Microarray): 5.9
- fold induction at 0.1 µM (CYP1A7 (Xl.1220) mRNA [6]): 16.1
- fold induction at 0.1 µM (CYP1A6 (Xl.1692) mRNA [7]): 2.1
- rise of induced CYP1A activity with 24 hours versus 3 hour exposure (XLK-WG cells [8]): more than 20 fold
- EC50 (CYP1A [9]; EC50 of induced CYP1A activity (EROD), XLK-WG cells, 3 hour exposure, ± SE): 0.56 ± 0.15 nM
- maximum EROD activity in Hepa1c1c7 cells relative to XLK-WG cells (Hepa1c1c7 cells [10]): ~ 20 fold
- EROD EC50 after 24 hours relative to EC50 after 3 hours (Hepa1c1c7 cells [10]; Hepa1c1c7 cells): ~ 50 fold
- maximum EROD activity induced (Hepa1c1c7 cells [10]; Hepa1c1c7 cells): 8.83 ± 2.72 pmol • mg protein^−1 • min^−1
- CYP1A6/7 mRNA quantities after 3 hours exposure relative to 24 hours exposure (XLK-WG cells [13]): up to 5 fold
- CYP1A7 mRNA induction after 3 hours relative to after 24 hours (XLK-WG cells [13]; highest dosage of FICZ): 5 fold
- EC50 (CYP1A1): ~0.06 nM
- EC50 (Hepa1c1c7 cells [12]): 0.07 ± 0.02 nM
